Our source for the IC50 and Activity values is ChEMBL document CHEMBL1157467, “Discovery of nonsteroidal 17beta-hydroxysteroid dehydrogenase 1 inhibitors by pharmacophore-based screening of virtual compound libraries” (J Med Chem, 2008).

Test [1] deals with T1, 11-beta-hydroxysteroid dehydrogenase 1 (Homo sapiens, UniProt P28845). Put plainly: Inhibition of human recombinant 11beta-HSD1 expressed in HEK293 cell lysate assessed as conversion of radiolabeled estrone to estradiol. The class given is cell-free.
Target sequence in this assay (P28845 whole entry): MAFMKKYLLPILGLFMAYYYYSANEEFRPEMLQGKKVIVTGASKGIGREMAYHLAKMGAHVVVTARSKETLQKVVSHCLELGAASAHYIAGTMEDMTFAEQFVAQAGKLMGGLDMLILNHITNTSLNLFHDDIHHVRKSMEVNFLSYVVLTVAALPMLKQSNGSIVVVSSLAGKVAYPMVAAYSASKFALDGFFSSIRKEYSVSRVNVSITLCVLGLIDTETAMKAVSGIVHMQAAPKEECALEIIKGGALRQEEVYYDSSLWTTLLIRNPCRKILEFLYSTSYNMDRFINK
For test [2], the target named is T2, 17-beta-hydroxysteroid dehydrogenase type 2 (Homo sapiens) (UniProt P37059).
T2 sequence (whole entry): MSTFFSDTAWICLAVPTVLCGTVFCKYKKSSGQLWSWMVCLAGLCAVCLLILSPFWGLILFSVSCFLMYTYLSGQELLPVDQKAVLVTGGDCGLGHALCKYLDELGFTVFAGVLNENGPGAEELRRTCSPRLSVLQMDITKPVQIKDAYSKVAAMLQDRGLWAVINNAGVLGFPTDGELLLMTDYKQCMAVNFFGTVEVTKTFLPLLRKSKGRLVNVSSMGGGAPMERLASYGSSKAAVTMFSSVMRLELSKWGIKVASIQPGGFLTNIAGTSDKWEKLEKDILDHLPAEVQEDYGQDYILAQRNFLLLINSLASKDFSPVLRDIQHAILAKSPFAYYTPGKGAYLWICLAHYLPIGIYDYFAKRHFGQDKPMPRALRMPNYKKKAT
Put plainly: Inhibition of human recombinant 17beta-HSD2 expressed in HEK293 cell lysate assessed as conversion of radiolabeled estrone to estradiol at 20 uM. The class given is cell-free. More on the design: scale not given: the % may be the effect or the level left.

In test [3] the target is T3, 17-beta-hydroxysteroid dehydrogenase type 1 (Homo sapiens, UniProt P14061).
T3 sequence (P14061 whole entry): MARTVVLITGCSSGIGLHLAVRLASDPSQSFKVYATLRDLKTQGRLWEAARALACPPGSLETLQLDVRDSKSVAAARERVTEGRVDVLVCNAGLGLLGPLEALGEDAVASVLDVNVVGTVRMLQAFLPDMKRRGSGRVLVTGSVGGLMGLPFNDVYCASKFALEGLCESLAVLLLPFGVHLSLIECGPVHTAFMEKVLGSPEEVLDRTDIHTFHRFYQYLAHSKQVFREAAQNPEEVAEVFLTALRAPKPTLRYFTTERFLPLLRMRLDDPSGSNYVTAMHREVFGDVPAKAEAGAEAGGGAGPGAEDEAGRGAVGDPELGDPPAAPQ
Put plainly: Inhibition of human recombinant 17beta-HSD1 expressed in HEK293 cell lysate assessed as conversion of radiolabeled estrone to estradiol. The class given is cell-free. The gist of the method:
(§1)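 HEK-293 cells transiently transfected with human 17β-HSD1 by calcium phosphate were harvested 48 h later, and the pellets were frozen at -70 °C. Pellets were resuspended in 50 mM potassium phosphate, 20% glycerol and 1 mM EDTA. Conversion of 200 nM radiolabeled estrone to estradiol was measured immediately with 500 µM NADPH. […] DMSO was ≤0.1%. Values are mean ± SD from three independent experiments.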

The target in test [4] is T4, 17-beta-hydroxysteroid dehydrogenase type 3 (Homo sapiens) (UniProt P37058).
T4 sequence (whole entry): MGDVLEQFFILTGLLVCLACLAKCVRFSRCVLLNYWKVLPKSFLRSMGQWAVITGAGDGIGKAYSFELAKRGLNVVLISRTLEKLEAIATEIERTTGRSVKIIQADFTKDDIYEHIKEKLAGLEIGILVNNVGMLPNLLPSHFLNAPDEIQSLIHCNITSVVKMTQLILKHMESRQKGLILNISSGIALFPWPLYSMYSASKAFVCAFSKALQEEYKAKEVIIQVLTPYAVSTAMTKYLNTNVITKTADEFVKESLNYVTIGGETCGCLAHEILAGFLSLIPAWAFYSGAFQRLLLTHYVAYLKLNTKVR
Put plainly: Inhibition of human recombinant 17beta-HSD3 expressed in intact HEK293 cells assessed as conversion of androstenedione to testosterone at 20 uM. The test is classed as cell-based. More on the design: scale not given: the % may be the effect or the level left. In short, it runs like this:
(§2)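 17β-HSD3 or 17β-HSD5 was transiently expressed in HEK-293 cells. Conversion of androstenedione to testosterone was measured in intact cells without added cofactor. Compounds were tested at 20 µM, with final DMSO ≤0.1%. Values are mean ± SD from three independent experiments.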

The target in test [5] is T1, 11-beta-hydroxysteroid dehydrogenase 1. Put plainly: Inhibition of human recombinant 11beta-HSD1 expressed in HEK293 cell lysate assessed as conversion of radiolabeled estrone to estradiol at 20 uM. The class given is cell-free. On the set-up: scale not given: the % may be the effect or the level left.
Target sequence in this assay (P28845 whole entry, looked up): as the sequence (P28845 whole entry) above
Test [6] addresses T5, 17-beta-hydroxysteroid dehydrogenase type 1 (Homo sapiens) (UniProt P14061).
T5 sequence (whole entry): T3 sequence (P14061 whole entry)
Put plainly: Inhibition of human recombinant 17beta-HSD1 expressed in HEK293 cell lysate assessed as conversion of radiolabeled estrone to estradiol at 20 uM. On the set-up: scale not given: the % may be the effect or the level left. The test is classed as cell-free. In short, it runs like this: as §1

The target in test [7] is T6, Aldo-keto reductase family 1 member C3 (Homo sapiens) (UniProt P42330).
T6 sequence (whole entry): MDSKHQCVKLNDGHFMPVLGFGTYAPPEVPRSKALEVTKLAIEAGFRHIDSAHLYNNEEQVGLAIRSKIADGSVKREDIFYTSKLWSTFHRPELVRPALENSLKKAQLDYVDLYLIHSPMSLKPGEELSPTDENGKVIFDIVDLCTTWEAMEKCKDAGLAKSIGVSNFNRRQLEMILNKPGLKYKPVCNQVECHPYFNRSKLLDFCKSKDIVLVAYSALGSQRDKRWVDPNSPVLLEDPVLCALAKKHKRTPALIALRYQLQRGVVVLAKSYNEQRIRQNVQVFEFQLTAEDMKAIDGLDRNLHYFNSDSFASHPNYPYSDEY
Put plainly: Inhibition of human recombinant 17beta-HSD5 expressed in intact HEK293 cells assessed as conversion of androstenedione to testosterone at 20 uM after 24 hrs. The class given is cell-based. On the set-up: scale not given: the % may be the effect or the level left. In short, it runs like this: as §2

The source made the active and inactive calls. No cut-off for these calls is given here.

On to `CCOc1cc(/C=N/NC(N)=O)c(Br)c(Br)c1OCC(=O)Nc1ccc(C)cc1`, for which the IC50 in test [1] is more than 50 µM; in test [3] it was 5.7 µM. Moreover, the Activity was 76% in test [2], 96% in test [4], 70% in test [5] and 16% in test [6]. The outcome in test [7] was inactive.

`Cc1ccc(S(=O)(=O)N/N=C2\C=C[C@H]3[C@@H]4CC=C5C[C@@H](O)CC[C@]5(C)[C@H]4CC[C@]23C)cc1`: the values for the IC50 in test [1] and in test [3] were 3.8 µM and 47 µM, respectively. Further, the Activity in test [2] came out at 97%; in test [4], 69%; in test [5], 9%; in test [6] it was 63%; in test [7], 45%.

For the compound `C[C@]12CC[C@@H]3c4ccc(OC5CCCCO5)cc4CC[C@H]3[C@@H]1CC[C@@H]2O` (stereo partly specified), in test [1], the half-inhibitory concentration (IC50) stood at 20 µM. Besides, the Activity in test [2] came to 90%; in test [4], 57%; in test [5], 365%; in test [6] it was 74%. For the same compound, the result in test [7] was inactive.

Regarding `CCOc1cc(CNC2C(C)=NN=C2S)cc(Br)c1OCC(=O)NC1CCCCC1` (stereo unspecified), in test [1], the IC50 turned out to be 6.2 µM. The Activity in test [2] is 105%; in test [4] it was 19%; in test [5], 16%; in test [6] it was 70%. Moreover, in test [7], the result was inactive.

The IC50 is the concentration at which inhibition is half-maximal.
